In PMC8603004 (EFSA Journal, 2021):
Where “and” joins values, the source holds several entries; their conditions need not be identical. Equal values may be shown once. Marks after values point to notes of the source that are not given here.

What was measured:
[1] = Incubation of 14C‐3‐NOP in liver fractions; format: in vitro ADME; settings: Beagle, dog, liver S9
How it was run: (§1)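 14C-labelled test compound was incubated with or without NAD+ in liver S9, cytosol and microsomes from Sprague–Dawley rat, Wistar Han rat, Beagle dog and human. Aliquots were taken at several time points and the proteins precipitated. Supernatants were analysed by liquid scintillation counting and radio-HPLC, and half-life was derived from the time course.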

[2] = Incubation of 14C‐3‐NOP in liver fractions; format: in vitro ADME, humans; settings: human, liver S9 and liver cytosol
How it was run: as §1

[3] = ADME of 14C‐3‐NOP following single or multiple oral administration; format: in vivo, rat; settings: for Radioactivity in plasma 48 h after the last dose: 50 mg/kg bw for five days
[4] = test system: Holstein Friesian dairy cows; assay: Tolerance study in dairy cows; format: in vivo; settings: for Dry matter intake: 56 days
[5] = test system: Chinese hamster V79 cells; assay: In vitro micronucleus assay with CREST staining; format: cell-based
[6] = test system: Wistar rats; assay: 90‐day oral gavage study; format: in vivo
[7] = test system: Wistar rats; assay: 2‐year carcinogenicity study; format: in vivo
[8] = test system: Holstein Friesian dairy cows; assay: Dose‐range finding study in dairy cows; format: in vivo; settings: group 10× (16 g 3‐NOP/day, 800 mg/kg complete feed) compared to the control
[9] = Eye irritation study
[10] = Octanol–water partition coefficient; format: physicochemical
[11] = test system: ruminal microorganisms; assay: In vitro ruminal fermentation; settings: 3‐NOP added to the feed at different concentrations, three studies
How it was run: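 Rumen fermentation was simulated in a chemostat (RUSITEC) as continuous culture of ruminal microorganisms. Each of three studies included a control without additive and one or more groups with test compound added to the feed at differing concentrations.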

[12] = single 50 mg/kg bw, males, 48 h
[13] = trial iii, 500 mg/kg bw, 1 h, females
[14] = trial iii, 500 mg/kg bw, 1 h, males
[15] = trial iv, 5 x 50 mg/kg bw, 48 h after last administration, females
[16] = trial iv, 5 x 50 mg/kg bw, 48 h after last dose, males
[17] = 90.2 mg 3‐NOP/kg feed DM (× 0.8)
[18] = 106.8 mg 3‐NOP/kg feed DM (× 1)
[19] = 220.4 mg 3‐NOP/kg feed DM (× 2)

SMILES: O=[N+]([O-])OCCCO [3‐NOP, propan‐1,3‐diol‐mononitrate]
- half-life [1]: 66 min
- half-life [2]: ~42 min
- Parent compound in the stomach and caecum ([3]; 500 mg/kg, 1 h, females): 70 % of administered dose
- Parent compound in the stomach and caecum ([3]; 500 mg/kg, 1 h, males): 83 % of administered dose
- Parent compound in the liver ([3]; 500 mg/kg, 1 h, two values given, sexes not named): 3.5 % of TRR
- Total mean recovery of administered radioactivity ([3]; single 50 mg/kg bw, females): 91.1%
- Urinary excretion, mean ([3]; single 50 mg/kg bw, females): 4.8%
- Mean radioactivity in plasma 48 h after dosing ([3]; single 50 mg/kg bw, females, 50 mg/kg): 4.2 μg 3‐NOP‐eq/mL and 4.22 μg 3‐NOP‐eq/mL
- Total mean recovery of administered radioactivity ([3]; single 50 mg/kg bw, males): 95.9%
- Urinary excretion, mean ([3]; single 50 mg/kg bw, males): 6.3%
- Administered radioactivity recovered in expired air ([3]; single 50 mg/kg bw, males and females): about 80%
- Mean concentration of TR in adrenals [3, 12]: 19.5 μg 3‐NOP‐eq/g
- Mean concentration of TR in bone marrow [3, 12]: 14.3 μg 3‐NOP‐eq/g
- Mean concentration of TR in kidneys [3, 12]: 10.9 μg 3‐NOP‐eq/g
- Mean concentration of TR in liver [3, 12]: 12.6 μg 3‐NOP‐eq/g
- Mean radioactivity in plasma 48 h after dosing ([3]; single 50 mg/kg bw, males, 50 mg/kg): 7.0 μg 3‐NOP‐eq/mL and 7.03 μg 3‐NOP‐eq/mL
- Administered radioactivity recovered in expired air ([3]; single 500 mg/kg bw, females): 61.7%
- Total mean recovery of administered radioactivity ([3]; single 500 mg/kg bw, females): 85.3%
- Urinary excretion, mean ([3]; single 500 mg/kg bw, females): 13.1%
- Mean radioactivity in plasma 48 h after dosing ([3]; single 500 mg/kg bw, females, 500 mg/kg): 34.5 μg 3‐NOP‐eq/mL and 34.47 μg 3‐NOP‐eq/mL
- Administered radioactivity recovered in expired air ([3]; single 500 mg/kg bw, males): 73.5%
- Total mean recovery of administered radioactivity ([3]; single 500 mg/kg bw, males): 93.2%
- Urinary excretion, mean ([3]; single 500 mg/kg bw, males): 11.3%
- Mean radioactivity in plasma 48 h after dosing ([3]; single 500 mg/kg bw, males, 500 mg/kg): 51.9 μg 3‐NOP‐eq/mL and 51.92 μg 3‐NOP‐eq/mL
- Mean concentration of TR in plasma ([3]; trial iii, 500 mg/kg bw, 15 min, females): 477 μg 3‐NOP‐eq/mL
- Mean concentration of TR in plasma ([3]; trial iii, 500 mg/kg bw, 15 min, males): 396 μg 3‐NOP‐eq/mL
- Mean concentration of TR in plasma ([3]; trial iii, 500 mg/kg bw, 45 min, females): 629 μg 3‐NOP‐eq/mL
- Mean concentration of TR in plasma ([3]; trial iii, 500 mg/kg bw, 45 min, males): 512 μg 3‐NOP‐eq/mL
- Mean concentration of TR in plasma [3, 13]: 583 μg 3‐NOP‐eq/mL
- TR in kidneys [3, 13]: 865 μg 3‐NOP‐eq/g
- TR in liver [3, 13]: 622 μg 3‐NOP‐eq/g
- Mean TR in kidneys [3, 14]: 636 μg 3‐NOP‐eq/g
- Mean TR in liver [3, 14]: 655 μg 3‐NOP‐eq/g
- Mean TR in lungs [3, 14]: 494 μg 3‐NOP‐eq/g
- Mean TR in pancreas [3, 14]: 471 μg 3‐NOP‐eq/g
- Mean concentration of TR in plasma [3, 14]: 467 μg 3‐NOP‐eq/mL
- Time of TR max in plasma ([3]; trial iii, 500 mg/kg bw, all animals): 45 min
- Radioactivity in plasma 48 h after the last dose ([3]; trial iv, females): 11.7 μg 3‐NOP‐eq/mL
- Radioactivity in plasma 48 h after the last dose ([3]; trial iv, males): 14.4 μg 3‐NOP‐eq/mL
- TR in adrenals [3, 15]: 57.0 μg 3‐NOP‐eq
- TR in bone marrow [3, 15]: 21.3 μg 3‐NOP‐eq/g
- TR in kidneys [3, 15]: 30.0 μg 3‐NOP‐eq
- TR in liver [3, 15]: 32.3 μg 3‐NOP‐eq
- TR in lungs [3, 15]: 20.7 μg 3‐NOP‐eq/g
- TR in ovaries [3, 15]: 35.7 μg 3‐NOP‐eq
- TR in pancreas [3, 15]: 21.6 μg 3‐NOP‐eq/g
- TR in renal fat [3, 15]: 34.1 μg 3‐NOP‐eq
- TR in spleen [3, 15]: 20.1 μg 3‐NOP‐eq/g
- TR in thymus [3, 15]: 24.7 μg 3‐NOP‐eq/g
- TR in adrenals [3, 16]: 51.2 μg 3‐NOP‐eq/g
- TR in bone marrow [3, 16]: 34.1 μg 3‐NOP‐eq/g
- TR in epididymis [3, 16]: 18.2 μg 3‐NOP‐eq/g
- TR in kidneys [3, 16]: 34.8 μg 3‐NOP‐eq/g
- TR in liver [3, 16]: 34.9 μg 3‐NOP‐eq/g
- TR in lungs [3, 16]: 18.7 μg 3‐NOP‐eq/g
- TR in pancreas [3, 16]: 20.0 μg 3‐NOP‐eq/g
- TR in prostate [3, 16]: 24.6 μg 3‐NOP‐eq/g
- TR in spleen [3, 16]: 22.9 μg 3‐NOP‐eq/g
- TR in thymus [3, 16]: 28.5 μg 3‐NOP‐eq/g
- Mean cumulative excretion via the expired air ([3]; trial iv, 48 h after the last dose): about 70 % of the total administered radioactivity
- Radioactivity in carcass ([3]; trial iv, females): 3.6%
- Total mean recovery of the administered radioactivity ([3]; trial iv, females): 83.1%
- Radioactivity in carcass ([3]; trial iv, males): 3.5%
- Total mean recovery of the administered radioactivity ([3]; trial iv, males): 86.4%
- ALT [4, 17]: 27* U/L
- Albumin [4, 17]: 36 g/L
- Amylase [4, 17]: 34 U/L
- Body weight [4, 17]: 676 kg
- Body weight change [4, 17]: 43.6 kg
- Fat yield [4, 17]: 0.81 kg/day
- Fibrinogen [4, 17]: 0.88 g/L
- Haematocrit [4, 17]: 28* %
- Haemoglobin d56 [4, 17]: 110 g/L
- LDH d56 [4, 17]: 1249 U/L
- Mean corpuscular haemoglobin [4, 17]: 16.5* pg
- Milk yield [4, 17]: 28.7 kg/day
- Monocytes d5 [4, 17]: 4.8e+08 L⁻¹
- Monocytes d56 [4, 17]: 3.1e+08 L⁻¹
- Ovary absolute size [4, 17]: 31.9 g
- Ovary relative size [4, 17]: 0.048 g per kg final bw
- Protein yield [4, 17]: 0.92 kg/day
- Prothrombin time [4, 17]: 27.3* s
- Red blood cells [4, 17]: 6.52* ×10^12/L
- Water consumption [4, 17]: 95.9 kg/day
- Dry matter intake [4, 17]: 22.9 kg/day
- ALT [4, 18]: 27* U/L
- Albumin [4, 18]: 36 g/L
- Amylase [4, 18]: 34 U/L
- Body weight [4, 18]: 675 kg
- Body weight change [4, 18]: 42.2 kg
- Ca [4, 18]: 2.47* mmol/L
- Energy corrected milk [4, 18]: 22.7 kg/day
- Fat yield [4, 18]: 0.74 kg/day
- Fibrinogen [4, 18]: 0.93 g/L
- Haematocrit [4, 18]: 28* %
- Haemoglobin d56 [4, 18]: 109 g/L
- LDH d56 [4, 18]: 1245 U/L
- Milk yield [4, 18]: 27.5 kg/day
- Monocytes d5 [4, 18]: 4.6e+08 L⁻¹
- Ovary absolute size [4, 18]: 29.7 g
- Ovary relative size [4, 18]: 0.040 g per kg final bw
- Protein yield [4, 18]: 0.88 kg/day
- Red blood cells [4, 18]: 6.39* ×10^12/L
- Total cholesterol [4, 18]: 4.18* mmol/L
- Triglycerides [4, 18]: 0.130 mmol/L
- Water consumption [4, 18]: 94.6 kg/day
- Dry matter intake [4, 18]: 22.8 kg/day
- ALT [4, 19]: 24* U/L
- Albumin [4, 19]: 35* g/L
- Amylase [4, 19]: 31* U/L
- Body weight [4, 19]: 670 kg
- Body weight change [4, 19]: 36.6 kg
- Ca [4, 19]: 2.40 mmol/L
- Energy corrected milk [4, 19]: 24.7* kg/day
- Fat yield [4, 19]: 0.89* kg/day
- Fibrinogen [4, 19]: 1.00* g/L
- Haematocrit [4, 19]: 27* %
- Haemoglobin d56 [4, 19]: 103* g/L
- LDH d56 [4, 19]: 1034* U/L
- Mean corpuscular haemoglobin [4, 19]: 16 pg
- Milk yield [4, 19]: 27.5 kg/day
- Monocytes d5 [4, 19]: 0.43* ×10^9/L
- Ovary absolute size [4, 19]: 25.8* g
- Protein yield [4, 19]: 0.91 kg/day
- Prothrombin time [4, 19]: 27.0* s
- Red blood cells [4, 19]: 6.42* ×10^12/L
- Total cholesterol [4, 19]: 4.18* mmol/L
- Triglycerides [4, 19]: 0.124* mmol/L
- Water consumption [4, 19]: 87.0* kg/day
- Dry matter intake [4, 19]: 21.8* kg/day
- Number of cows with signs of liver chronic inflammation (out of 8) ([4]; 0.8× group (control 2)): 0
- Number of cows with signs of liver chronic inflammation (out of 8) ([4]; 1× group (control 2)): 3
- DM intake less than in the control group ([4]; 2× group): 4%
- Energy corrected milk yield increase compared with the control ([4]; 2× group): 7%
- Number of cows with signs of liver chronic inflammation (out of 8) ([4]; 2× group (control 2)): 5
- Micronuclei containing chromosome fragments (CREST staining) ([5]; 540 μg/mL): 79%
- Micronucleus frequency ([5]; with metabolic activation, 3 + 21 h, at 540, 570 and 600 μg/mL): statistically significant increase in micronuclei
- NOAEL ([6]; females): 300 mg/kg bw per day
- NOAEL ([6]; males, effects on spermatogenesis): 100 mg 3‐NOP/kg bw per day
- NOAEL ([7]; benign gastrointestinal mesenchymal tumours in small intestines): 100 mg 3‐NOP/kg bw per day
- Benign mesenchymal cell tumours (PWG) ([7]; females, 300 mg/kg bw per day): three
- Feed intake [8]: significantly (p < 0.05) reduced
- Eye irritation potential [9]: eye irritant
- log KOW [10]: 0.399
- Methane output in vitro [11]: reduces methane output significantly
